Assay results reported in ChEMBL document CHEMBL1153315, “Porphyrins containing nitric oxide donors: Synthesis and cancer cell-oriented NO release” (Bioorg Med Chem Lett, 2009).
Activity calls are given as the source filed them. The rule behind the calls is not given here.

Tests used:
[1] = tested on: Bel-7402; assay: Cytotoxicity against human Bel7402 after 72 hrs by MTT assay; format: functional, cell-based; settings: Bel-7402, 72 h
In short: (§1)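 Cells seeded at 1×10^3 per well in medium, preincubated 24 h at 37 °C in 5% CO2, then test drug added in medium to quadruplicate wells for 72 h. MTT ([…] in complete medium) added for 4 h; formazan dissolved in DMSO buffered with glycine-NaCl (pH 10.5); absorbance at 570 nm. IC50 taken as concentration giving 50% loss of viability; means of three experiments.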

[2] = Induction of NO release in PBS at pH 7.4 by Griess assay; format: physicochemical; settings: buffer
In short: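 Compound at 2 mM in 0.1 M phosphate buffer pH 7.4, no L-cysteine, incubated 1.5 h at 37 °C without air, then 10 min air at 25 °C. Nitrite measured by Griess reagent (sulfanilamide/N-naphthylethylenediamine), absorbance at 540 nm against a 0–100 µM sodium nitrite curve; expressed as % of 1 mol NO/mol theoretical release, n = 3.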

[3] = Induction of NO release in phosphate buffer containing L-cysteine at pH 7.4 by Griess assay; format: physicochemical
In short: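 Compound at 0.2 mM in 0.1 M phosphate buffer pH 7.4 mixed 1:1 with fresh 3.6 mM L-cysteine in the same buffer; incubated 1.5 h at 37 °C without air, then exposed to air 10 min at 25 °C. Griess reagent added, absorbance at 540 nm after 10 min; nitrite from sodium nitrite standard curve (0–100 µM); % of 1 mol NO/mol theoretical, n = 3.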

[4] = tested on: Bel-7402; assay: Cytotoxicity against human Bel7402 cells at 1.4 umol/L after 72 hrs by MTT assay; format: functional, cell-based
In short: (§2)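 BEL-7402 (liver cancer) and L-02 (liver normal) cells seeded at 1×10^3 per well, preincubated 24 h at 37 °C, 5% CO2, exposed to 1.4 μmol/L compound in quadruplicate wells for 72 h. Viability by MTT (4 h), formazan dissolved in glycine-NaCl-buffered DMSO, read at 570 nm. One-way ANOVA with LSD multiple comparisons, P < 0.05.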

[5] = tested on: MCF7; assay: Cytotoxicity against human MCF7 after 72 hrs by MTT assay; format: functional, cell-based; settings: MCF7, 72 h; in short: as §1
[6] = Cytotoxicity against human L02 cells at 1.4 umol/L after 72 hrs by MTT assay; format: cell-based; settings: l02, 72 h, 1.4 µM; in short: as §2
[7] = tested on: Bel-7402; assay: Induction of NO release in human Bel7402 cells assessed as decrease in absorbance at 100 umol/L after 30 mins by spectrophotometry; format: functional, cell-based
In short: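 BEL-7402 cells grown in 24-well plates at 37 °C, 5% CO2 to at least 70% confluency; medium replaced with medium containing 100 µmol/L compound. After 0 and 30 min at 37 °C, the drug-containing medium was removed and its absorbance measured by UV–vis spectrophotometry.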

SMILES | IC50 [1] | Activity [2] | Activity [3] | Activity [4] | IC50 [5] | Activity [6] | Activity [7]
O=[N+]([O-])OCCCOc1ccc(-c2c3nc(c(-c4ccccc4)c4ccc([nH]4)c(-c4ccccc4)c4nc(c(-c5ccccc5)c5ccc2[nH]5)C=C4)C=C3)cc1 | 3 µM | 0.47% | 3.95% | Active | 30 µM | – | –
O=Cc1ccc(OCCCO[N+](=O)[O-])cc1 | – | – | – | – | – | Toxic | –
O=Cc1ccc(OCCO[N+](=O)[O-])cc1 | – | – | – | – | – | Toxic | –
Cc1ccc(-c2c3nc(c(-c4ccc(C)cc4)c4ccc([nH]4)c(-c4ccc(OCCCO[N+](=O)[O-])cc4)c4nc(c(-c5ccc(C)cc5)c5ccc2[nH]5)C=C4)C=C3)cc1 | 1.4 µM | 1.1% | 6.25% | Active | 46 µM | – | –
C1=Cc2nc1c(-c1ccccc1)c1nc(c(-c3ccccc3)c3ccc([nH]3)c(-c3ccccc3)c3ccc([nH]3)c2-c2ccccc2)C=C1 [TETRAPHENYLPORPHYRIN] | 350 µM | – | – | – | 245 µM | – | –
O=c1[nH]cc(F)c(=O)[nH]1 [FLUOROURACIL] | 4.3 µM | – | – | – | 4.7 µM | – | –
Cc1ccc(-c2c3nc(c(-c4ccc(C)cc4)c4ccc([nH]4)c(-c4ccc(OCCO[N+](=O)[O-])cc4)c4nc(c(-c5ccc(C)cc5)c5ccc2[nH]5)C=C4)C=C3)cc1 | 1.8 µM | 0.55% | 3.12% | Active | 55 µM | – | –
O=[N+]([O-])OCCOc1ccc(-c2c3nc(c(-c4ccccc4)c4ccc([nH]4)c(-c4ccccc4)c4nc(c(-c5ccccc5)c5ccc2[nH]5)C=C4)C=C3)cc1 | 0.8 µM | 0.43% | 5.67% | Active | 8.7 µM | – | Active
